Assays:
[1] = target: T1, Histamine H2 receptor (Cavia porcellus, UniProt P47747); assay: Antagonistic activity against H2 receptor in guinea pig was evaluated
Summary of the method: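 Isolated guinea pig atrium preparation loaded with 400-mg tension, with propranolol (0.5 μM) present throughout. Histamine concentration-response curves were run with and without several antagonist concentrations (B). The dose ratio x was taken from histamine concentrations giving half-maximal responses. K_B was calculated as B/(x − 1), and pA2 = −log K_B.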

[2] = target: T1, Histamine H2 receptor; assay: Antagonistic activity against H2 receptor in guinea pig.

T1 sequence (P47747 whole entry): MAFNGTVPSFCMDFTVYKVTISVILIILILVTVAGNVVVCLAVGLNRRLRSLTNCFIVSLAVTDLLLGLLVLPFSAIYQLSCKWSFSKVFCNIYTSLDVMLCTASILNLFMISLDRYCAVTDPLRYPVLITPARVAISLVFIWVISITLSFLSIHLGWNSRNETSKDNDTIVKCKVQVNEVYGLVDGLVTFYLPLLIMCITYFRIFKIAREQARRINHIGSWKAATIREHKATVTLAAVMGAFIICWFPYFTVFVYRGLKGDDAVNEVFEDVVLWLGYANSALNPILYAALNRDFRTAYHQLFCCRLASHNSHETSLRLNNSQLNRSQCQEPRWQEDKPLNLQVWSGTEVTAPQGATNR

Kd [1]	Kd [2]	Compound
17.8 µM	–	CSC(=NCCSCc1[nH]cnc1C)NCCCc1cnc[nH]1
–	1.58 µM	Cc1nc[nH]c1CSCCNC(=N)NCCCc1cn(C)cn1

Source: BindingDB's records for doi:10.1021/jm00148a007 (1985)
